From ChEMBL document CHEMBL3352696, “Selective immunoproteasome inhibitors with non-peptide scaffolds identified from structure-based virtual screening” (Bioorg Med Chem Lett, 2014) come the findings set out here.

As a reminder, the IC50 is the concentration needed to halve the response being measured. Low values mean higher potency, high ones lower potency. One may read the inhibition as the drop in the measured response relative to a control, in per cent. Higher therefore signals a response far below the control.

The nature of assay [1]: Inhibition of chymotrypsin-like activity of human 20S immunoproteasome using Suc-LLVY-AMC as substrate after 90 mins by fluorescence assay.
The species named for assay [2] is Homo sapiens. As to the kind of experiment: Inhibition of chymotrypsin-like activity of human 20S immunoproteasome using Suc-LLVY-AMC as substrate at 5 uM after 90 mins by fluorescence assay. Put shortly: (§1)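 Purified human 20S immunoproteasome or constitutive proteasome, 2-fold diluted in 20 mM Tris/Cl pH 8.0, 0.5 mM EDTA, 0.035% SDS, at 50 ng/well. The enzyme was preincubated with compound (5 µM, from DMSO) for 90 min at room temperature. Then 100 µM Suc-LLVY-AMC was added and AMC fluorescence (Ex 360/Em 460) was read for 90 min. […] Run in triplicate.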

The subject of another assay is Proteasome. As to the kind of experiment: Inhibition of chymotrypsin-like activity of constitutive proteasome (unknown origin) using Suc-LLVY-AMC as substrate at 5 uM after 90 mins by fluorescence assay. The class given is subcellular. Conditions: Homo sapiens. Put shortly: as §1
For assay [3], the species on record is Homo sapiens. As to the kind of experiment: Inhibition of chymotrypsin-like activity of human 20S immunoproteasome using Suc-LLVY-AMC as substrate at 1 uM after 90 mins by fluorescence assay.

Residues, ends and D or L forms follow the SMILES beside them. *: point of attachment. Fmoc = O=C(OCC1c2ccccc2-c2ccccc21)*

Regarding `CCC[C@H]1C[C@H](C(=O)N[C@@H]([C@@H]2O[C@H](SC)[C@@H](O)[C@@H](O)[C@@H]2O)[C@@H](C)O)N(C)C1`, the IC50 in assay [1] is 22 µM. Further, the figures for the inhibition in the assay filed under Homo sapiens [2] and in the assay with Proteasome were 36% and 2%, respectively.

On to `Cc1ccc(CSC[C@@H](NC(=O)c2cc(-c3ccccc3)nc3ccccc23)C(=O)NCCCN2CCCC2=O)cc1`, for which the IC50 in assay [1] is 4.9 µM. Further, the inhibition is 62% in the assay listed under Homo sapiens [2] and 15% in the assay on Proteasome.

As to `Cc1cccc(Nc2ccccc2C(=O)N[C@H](CC[S@+](C)[O-])C(=O)N[C@H](C)c2ccc(F)cc2)c1C`, the inhibition in the assay filed under Homo sapiens [2] stood at 31%; with Proteasome, 33%.

With `CC[C@H](C)[C@H](NC(=O)[C@H]([C@@H](C)CC)N(C)C(C)=O)C(=O)N[C@H](C(=O)N[C@@H](CC(C)C)C(=O)[C@@]1(C)CO1)[C@@H](C)O`, the inhibition in the assay listed under Homo sapiens [3] was determined as 100%.

With `CCCCc1ccc2nc(-c3ccc(OC)cc3)cc(C(=O)NC[C@@H](C)C(=O)N3CCC[C@@H]3CO)c2c1`, the inhibition was 21% in the assay listed under Homo sapiens [2] and 2% with Proteasome.

Consider `O=C1CN(/N=C/c2ccc(-c3ccc(Cl)cc3)o2)C(=O)N1CCCCN1CCN(C[C@@H](O)c2ccccc2)CC1`, for which the inhibition in the assay listed under Homo sapiens [2] was found to be 25%; with Proteasome, 16%.

With `CC[C@@H](NC(=O)[C@@H](CC(C)C)NC(=O)OCc1ccccc1)C(=O)C(=O)NCCCN1CCOCC1`, the inhibition in the assay listed under Homo sapiens [2] worked out at 14%; in the assay on Proteasome, 6%.

`Cc1ccc(-c2cc(C(=O)NC[C@@H]3CCCO3)c3cc(CNS(=O)(=O)c4cccc(Cl)c4)ccc3n2)o1`: the IC50 in assay [1] is 1.7 µM. Moreover, the inhibition in the assay listed under Homo sapiens [2] came to 85%; with Proteasome, 20%.

Turning to `O=C(C[C@@H]1CCN(CC2CC2)C[C@@H]1[C@H]1CC(c2ccccc2Cl)=NO1)NCCc1ccccn1`, the inhibition in the assay listed under Homo sapiens [2] worked out at 13%; in the assay with Proteasome, 14%.

`NC(=O)CC[C@H](NC(=O)[C@H](Cc1cnc[nH]1)NC(=O)OCC1c2ccccc2-c2ccccc21)C(=O)N1CCC[C@H]1C(=O)O` (Fmoc-His-Gln-Pro-OH): the inhibition in the assay listed under Homo sapiens [2] came to 35%; with Proteasome, 24%.
